From ChEMBL document CHEMBL3102806, “1,2,4-Triazole/oxime hybrids as new strategy for nitric oxide donors: Synthesis, anti-inflammatory, ulceroginicity and antiproliferative activities” (Eur J Med Chem, 2014)

How the values were obtained:
Type in all cases: functional
[1] = Growth inhibition of human RXF393 cells after 48 hrs by sulforhodamine B assay; settings: RXF 393, 48 h
How it was run: (§1)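 NCI 60-cell-line panel (nine tumour subpanels), five-dose format: 10-fold dilutions from 10^-4 to 10^-8 M, 48 h continuous exposure, SRB protein stain. Percent growth at each level is derived from time-zero, untreated control and treated absorbances. GI50 is the concentration where [(Ti−Tz)/(C−Tz)]×100 = 50. Values outside the tested range are reported as above or below the limit.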

IGROV-1 = assay: Growth inhibition of human IGROV1 cells after 48 hrs by sulforhodamine B assay; settings: IGROV-1, 48 h
How it was run: (§2)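 NCI full ~60 cell line panel. Five 10-fold concentrations from 10^-4 to 10^-8 M, 48 h continuous exposure, SRB protein read-out. Time-zero, control and treated absorbances give percentage growth. GI50 is the concentration where [(Ti−Tz)/(C−Tz)]×100 = 50; TGI is where Ti = Tz; LC50 is where [(Ti−Tz)/Tz]×100 = −50.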

RPMI-8226 = assay: Growth inhibition of human RPMI8226 cells after 48 hrs by sulforhodamine B assay; settings: RPMI-8226, 48 h; how it was run: as §1
[2] = Growth inhibition of human HOP92 cells after 48 hrs by sulforhodamine B assay; settings: HOP-92, 48 h; how it was run: as §2
NCI-H23 = assay: Growth inhibition of human NCI-H23 cells after 48 hrs by sulforhodamine B assay; settings: NCI-H23, 48 h; how it was run: as §1
SR = assay: Growth inhibition of human SR cells after 48 hrs by sulforhodamine B assay
How it was run: (§3)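 NCI 60-cell-line panel, five-dose run at 10-fold dilutions from 10^-4 to 10^-8 M, 48 h continuous exposure. Viability by SRB protein stain. Percent growth is taken from time-zero, untreated-control and treated absorbances. GI50 is the concentration giving a 50% lower net protein increase than in control cells. TGI is taken at Ti = Tz, LC50 at a 50% loss of initial protein.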

NCI-H322M = assay: Growth inhibition of human NCI-H322M cells after 48 hrs by sulforhodamine B assay; how it was run: as §1
OVCAR-3 = assay: Growth inhibition of human OVCAR3 cells after 48 hrs by sulforhodamine B assay; settings: OVCAR-3, 48 h; how it was run: as §1
TK-10 = assay: Growth inhibition of human TK10 cells after 48 hrs by sulforhodamine B assay; settings: TK-10, 48 h; how it was run: as §3
COLO 205 = assay: Growth inhibition of human COLO205 cells after 48 hrs by sulforhodamine B assay; settings: COLO 205, 48 h; how it was run: as §2
NCI-H226 = assay: Growth inhibition of human NCI-H226 cells after 48 hrs by sulforhodamine B assay; settings: NCI-H226, 48 h; how it was run: as §1
MOLT-4 = assay: Growth inhibition of human MOLT4 cells after 48 hrs by sulforhodamine B assay; settings: MOLT-4, 48 h; how it was run: as §1
MCF7 = assay: Growth inhibition of human MCF7 cells after 48 hrs by sulforhodamine B assay; settings: MCF7, 48 h; how it was run: as §1
MDA-MB-435 = assay: Growth inhibition of human MDA-MB-435 cells after 48 hrs by sulforhodamine B assay; settings: MDA-MB-435, 48 h; how it was run: as §1
[3] = Growth inhibition of human HCC2998 cells after 48 hrs by sulforhodamine B assay; settings: HCC 2998, 48 h; how it was run: as §2
Malme-3M = assay: Growth inhibition of human MALME-3M cells after 48 hrs by sulforhodamine B assay; how it was run: as §1
[4] = Growth inhibition of human NCI-ADR-RES cells after 48 hrs by sulforhodamine B assay; how it was run: as §1
SK-OV-3 = assay: Growth inhibition of human SKOV3 cells after 48 hrs by sulforhodamine B assay; settings: SK-OV-3, 48 h; how it was run: as §3
DU-145 = assay: Growth inhibition of human DU145 cells after 48 hrs by sulforhodamine B assay; settings: DU-145, 48 h; how it was run: as §2
OVCAR-8 = assay: Growth inhibition of human OVCAR8 cells after 48 hrs by sulforhodamine B assay; settings: OVCAR-8, 48 h; how it was run: as §1
BT-549 = assay: Growth inhibition of human BT549 cells after 48 hrs by sulforhodamine B assay; settings: BT-549, 48 h; how it was run: as §2
SNB-19 = assay: Growth inhibition of human SNB19 cells after 48 hrs by sulforhodamine B assay; settings: SNB-19, 48 h; how it was run: as §3
NCI-H460 = assay: Growth inhibition of human NCI-H460 cells after 48 hrs by sulforhodamine B assay; settings: NCI-H460, 48 h; how it was run: as §1
SK-MEL-5 = assay: Growth inhibition of human SK-MEL-5 cells after 48 hrs by sulforhodamine B assay; settings: SK-MEL-5, 48 h; how it was run: as §3
A549 = assay: Growth inhibition of human A549/ATCC cells after 48 hrs by sulforhodamine B assay; settings: A549, 48 h; how it was run: as §2
LOX IMVI = assay: Growth inhibition of human LOXIMVI cells after 48 hrs by sulforhodamine B assay; how it was run: as §1
CAKI-1 = assay: Growth inhibition of human CAKI-1 cells after 48 hrs by sulforhodamine B assay; settings: CAKI-1, 48 h; how it was run: as §2
[5] = read-out: LC50 (the source's name)

Question: For `COc1ccc(-c2nnc(SCC(=O)Nc3ccc(/C(C)=N/O)cc3)n2-c2ccccc2)cc1OC`, which GI50 [1] is on record?
Answer: The GI50 was 2.56 µM.

Question: And the TGI [1]?
Answer: Its TGI is 7.11 µM.

Question: And the CC50 [1, 5]?
Answer: The CC50 was greater than 100 µM.

Question: What about the GI50 (IGROV-1) of the same compound?
Answer: Its GI50 is 3.74 µM.

Question: What about the TGI (IGROV-1) of the same compound?
Answer: The TGI was 29.4 µM.

Question: And the CC50 (IGROV-1; [5])?
Answer: The CC50 was greater than 100 µM.

Question: What about the GI50 (RPMI-8226) of the same compound?
Answer: The GI50 was greater than 100 µM.

Question: And the TGI (RPMI-8226)?
Answer: Its TGI is greater than 100 µM.

Question: What about the CC50 (RPMI-8226; [5]) of the same compound?
Answer: The CC50 was greater than 100 µM.

Question: And the GI50 [2]?
Answer: Its GI50 is 2.12 µM.

Question: And the TGI [2]?
Answer: The TGI was 6.42 µM.

Question: What about the CC50 [2, 5] of the same compound?
Answer: Its CC50 is greater than 100 µM.

Question: What about the GI50 (NCI-H23) of the same compound?
Answer: Its GI50 is 12.9 µM.

Question: What about the TGI (NCI-H23) of the same compound?
Answer: The TGI was greater than 100 µM.

Question: And the CC50 (NCI-H23; [5])?
Answer: The CC50 was greater than 100 µM.

Question: And the GI50 (SR)?
Answer: Its GI50 is greater than 100 µM.

Question: And the TGI (SR)?
Answer: The TGI was greater than 100 µM.

Question: What about the CC50 (SR; [5]) of the same compound?
Answer: Its CC50 is greater than 100 µM.

Question: And the GI50 (NCI-H322M)?
Answer: The GI50 was 4.41 µM.

Question: And the TGI (NCI-H322M)?
Answer: The TGI was greater than 100 µM.

Question: What about the CC50 (NCI-H322M; [5]) of the same compound?
Answer: The CC50 was greater than 100 µM.

Question: And the GI50 (OVCAR-3)?
Answer: The GI50 was 7.87 µM.

Question: And the TGI (OVCAR-3)?
Answer: The TGI was greater than 100 µM.

Question: What about the CC50 (OVCAR-3; [5]) of the same compound?
Answer: Its CC50 is greater than 100 µM.

Question: And the GI50 (TK-10)?
Answer: Its GI50 is 11.3 µM.

Question: And the TGI (TK-10)?
Answer: The TGI was 52.7 µM.

Question: What about the CC50 (TK-10; [5]) of the same compound?
Answer: Its CC50 is greater than 100 µM.

Question: And the GI50 (COLO 205)?
Answer: The GI50 was greater than 100 µM.

Question: And the TGI (COLO 205)?
Answer: Its TGI is greater than 100 µM.

Question: What about the CC50 (COLO 205; [5]) of the same compound?
Answer: Its CC50 is greater than 100 µM.

Question: What about the GI50 (NCI-H226) of the same compound?
Answer: The GI50 was 7.28 µM.

Question: What about the TGI (NCI-H226) of the same compound?
Answer: Its TGI is greater than 100 µM.

Question: What about the CC50 (NCI-H226; [5]) of the same compound?
Answer: The CC50 was greater than 100 µM.

Question: What about the GI50 (MOLT-4) of the same compound?
Answer: Its GI50 is greater than 100 µM.

Question: And the TGI (MOLT-4)?
Answer: Its TGI is greater than 100 µM.

Question: What about the CC50 (MOLT-4; [5]) of the same compound?
Answer: The CC50 was greater than 100 µM.

Question: And the GI50 (MCF7)?
Answer: Its GI50 is greater than 100 µM.

Question: What about the TGI (MCF7) of the same compound?
Answer: Its TGI is greater than 100 µM.

Question: What about the CC50 (MCF7; [5]) of the same compound?
Answer: Its CC50 is greater than 100 µM.

Question: And the GI50 (MDA-MB-435)?
Answer: Its GI50 is greater than 100 µM.

Question: And the TGI (MDA-MB-435)?
Answer: The TGI was greater than 100 µM.

Question: What about the CC50 (MDA-MB-435; [5]) of the same compound?
Answer: The CC50 was greater than 100 µM.

Question: And the GI50 [3]?
Answer: The GI50 was greater than 100 µM.

Question: What about the TGI [3] of the same compound?
Answer: Its TGI is greater than 100 µM.

Question: And the CC50 [3, 5]?
Answer: Its CC50 is greater than 100 µM.

Question: And the GI50 (Malme-3M)?
Answer: Its GI50 is 17.2 µM.

Question: What about the TGI (Malme-3M) of the same compound?
Answer: Its TGI is greater than 100 µM.

Question: What about the CC50 (Malme-3M; [5]) of the same compound?
Answer: Its CC50 is greater than 100 µM.

Question: And the GI50 [4]?
Answer: The GI50 was greater than 100 µM.

Question: What about the TGI [4] of the same compound?
Answer: The TGI was greater than 100 µM.

Question: What about the CC50 [4, 5] of the same compound?
Answer: The CC50 was greater than 100 µM.

Question: And the GI50 (SK-OV-3)?
Answer: The GI50 was 2.73 µM.

Question: What about the TGI (SK-OV-3) of the same compound?
Answer: Its TGI is 13.7 µM.

Question: And the CC50 (SK-OV-3; [5])?
Answer: Its CC50 is greater than 100 µM.

Question: And the GI50 (DU-145)?
Answer: The GI50 was 24.9 µM.

Question: What about the TGI (DU-145) of the same compound?
Answer: The TGI was greater than 100 µM.

Question: And the CC50 (DU-145; [5])?
Answer: The CC50 was greater than 100 µM.

Question: What about the GI50 (OVCAR-8) of the same compound?
Answer: The GI50 was 7.36 µM.

Question: And the TGI (OVCAR-8)?
Answer: Its TGI is greater than 100 µM.

Question: What about the CC50 (OVCAR-8; [5]) of the same compound?
Answer: The CC50 was greater than 100 µM.

Question: What about the GI50 (BT-549) of the same compound?
Answer: The GI50 was 13.7 µM.

Question: What about the TGI (BT-549) of the same compound?
Answer: Its TGI is greater than 100 µM.

Question: What about the CC50 (BT-549; [5]) of the same compound?
Answer: Its CC50 is greater than 100 µM.

Question: What about the GI50 (SNB-19) of the same compound?
Answer: The GI50 was 6.43 µM.

Question: And the TGI (SNB-19)?
Answer: Its TGI is greater than 100 µM.

Question: And the CC50 (SNB-19; [5])?
Answer: Its CC50 is greater than 100 µM.

Question: And the GI50 (NCI-H460)?
Answer: Its GI50 is greater than 100 µM.

Question: What about the TGI (NCI-H460) of the same compound?
Answer: Its TGI is greater than 100 µM.

Question: What about the CC50 (NCI-H460; [5]) of the same compound?
Answer: Its CC50 is greater than 100 µM.

Question: What about the GI50 (SK-MEL-5) of the same compound?
Answer: Its GI50 is greater than 100 µM.

Question: What about the TGI (SK-MEL-5) of the same compound?
Answer: Its TGI is greater than 100 µM.

Question: And the CC50 (SK-MEL-5; [5])?
Answer: Its CC50 is greater than 100 µM.

Question: And the GI50 (A549)?
Answer: Its GI50 is 9.73 µM.

Question: What about the TGI (A549) of the same compound?
Answer: The TGI was greater than 100 µM.

Question: What about the CC50 (A549; [5]) of the same compound?
Answer: Its CC50 is greater than 100 µM.

Question: What about the GI50 (LOX IMVI) of the same compound?
Answer: Its GI50 is greater than 100 µM.

Question: What about the TGI (LOX IMVI) of the same compound?
Answer: Its TGI is greater than 100 µM.

Question: And the CC50 (LOX IMVI; [5])?
Answer: Its CC50 is greater than 100 µM.

Question: What about the GI50 (CAKI-1) of the same compound?
Answer: Its GI50 is greater than 100 µM.

Question: What about the TGI (CAKI-1) of the same compound?
Answer: Its TGI is greater than 100 µM.

Question: And the CC50 (CAKI-1; [5])?
Answer: Its CC50 is greater than 100 µM.
